Reference: ChEMBL document CHEMBL1142148, “Antibiotic susceptibility profile of bifidobacteria as affected by oxgall, acid, and hydrogen peroxide stress” (2007)
Values after ≈ are worked out from the molar mass of the structure shown.

Experiments:
Bifidobacterium breve [1] = assay: Antimicrobial activity against 90 mins oxgall-stressed Bifidobacterium breve ATCC 15700 after 18 hrs; assay type: functional
Outline: (§1)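 Cells pelleted from mid-log MRS culture and resuspended in MRS (initial pH 6.5) with 0.3% (wt/vol) oxgall for 90 min anaerobically at 37°C. They were then regrown in MRS pH 6.5 for 24 h (footnote: 18 h) anaerobically and tested for MIC by the same broth microdilution assay. Median of four repetitions.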

Bifidobacterium longum [2] = assay: Antimicrobial activity against Bifidobacterium longum P/N 601377; assay type: functional
Outline: (§2)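 Broth microdilution in MRS plus 0.05% L-cysteine-HCl. Mid-log culture adjusted to OD650 0.1, giving about 2.5 × 10^4 to 5.0 × 10^4 CFU/well, then added to twofold serial dilutions of agent. Plates incubated anaerobically at 37°C for 18 h and read at OD650. MIC is the lowest concentration matching the uninoculated blank OD, taken as the median of four repeats.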

Bifidobacterium bifidum [3] = assay: Antimicrobial activity against 90 mins hydrogen peroxide-stressed Bifidobacterium bifidum BB12 after 18 hrs; assay type: functional
Outline: (§3)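 Stress applied for 90 min at 37°C under anaerobic conditions, using MRS (initial pH 6.5) containing H2O2 at each strain's own inhibitory concentration. The H2O2 level was set beforehand by microplate tolerance testing. Challenged cells were regrown in MRS for 24 h (footnote: 18 h) before MIC testing by broth microdilution. Median of four repetitions.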

Bifidobacterium breve [4] = assay: Antimicrobial activity against 60 min 1 M HCl-stressed Bifidobacterium breve ATCC 15700 after 18 hrs; assay type: functional
Outline: (§4)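 Mid-log MRS culture pelleted and resuspended in MRS broth brought to pH 2.0 with 1 M HCl, held anaerobically at 37°C for 60 min, then subcultured in MRS (pH 6.5) for 24 h anaerobically before MIC testing by broth microdilution (as for unstressed cells). Table footnote gives 18 h anaerobic regrowth after the stress. MIC is the median of four repetitions.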

Bifidobacterium bifidum [5] = assay: Antimicrobial activity against 60 min 1 M HCl-stressed Bifidobacterium bifidum R0071 after 18 hrs; assay type: functional; outline: as §4
Bifidobacterium bifidum [6] = assay: Antimicrobial activity against 90 mins oxgall-stressed Bifidobacterium bifidum R0071 after 18 hrs; assay type: functional; outline: as §1
Bifidobacterium bifidum [7] = assay: Antimicrobial activity against Bifidobacterium bifidum ATCC 15696; assay type: functional; outline: as §2
Bifidobacterium bifidum [8] = assay: Antimicrobial activity against Bifidobacterium bifidum BB12; assay type: functional; outline: as §2
Bifidobacterium animalis [9] = assay: Antimicrobial activity against 90 mins hydrogen peroxide-stressed Bifidobacterium animalis ATCC 27536 after 18 hrs; assay type: functional; outline: as §3
Bifidobacterium longum [10] = assay: Antimicrobial activity against Bifidobacterium longum ATCC 15707; assay type: functional; outline: as §2
Bifidobacterium longum [11] = assay: Antimicrobial activity against 90 mins hydrogen peroxide-stressed Bifidobacterium longum ATCC 15708 after 18 hrs; assay type: functional; outline: as §3
Bifidobacterium longum [12] = assay: Antimicrobial activity against 90 mins hydrogen peroxide-stressed Bifidobacterium longum P/N 601377 after 18 hrs; assay type: functional; outline: as §3
[13] = test system: Bifidobacterium pseudolongum; assay: Antimicrobial activity against Bifidobacterium pseudolongum ATCC 25562; assay type: functional; outline: as §2
Bifidobacterium bifidum [14] = assay: Antimicrobial activity against 60 min 1 M HCl-stressed Bifidobacterium bifidum BB12 after 18 hrs; assay type: functional; outline: as §4
Bifidobacterium breve [15] = assay: Antimicrobial activity against 60 min 1 M HCl-stressed Bifidobacterium breve R0070 after 18 hrs; assay type: functional; outline: as §4
Bifidobacterium breve [16] = assay: Antimicrobial activity against Bifidobacterium breve R0070; assay type: functional; outline: as §2
Bifidobacterium breve [17] = assay: Antimicrobial activity against 90 mins oxgall-stressed Bifidobacterium breve R0070 after 18 hrs; assay type: functional; outline: as §1
Bifidobacterium bifidum [18] = assay: Antimicrobial activity against Bifidobacterium bifidum R0071; assay type: functional; outline: as §2
Bifidobacterium longum [19] = assay: Antimicrobial activity against Bifidobacterium longum ATCC 15708; assay type: functional; outline: as §2
Bifidobacterium bifidum [20] = assay: Antimicrobial activity against 90 mins hydrogen peroxide-stressed Bifidobacterium bifidum R0071 after 18 hrs; assay type: functional; outline: as §3
Bifidobacterium longum [21] = assay: Antimicrobial activity against 60 min 1 M HCl-stressed Bifidobacterium longum ATCC 15707 after 18 hrs; assay type: functional; outline: as §4
Bifidobacterium bifidum [22] = assay: Antimicrobial activity against 90 mins oxgall-stressed Bifidobacterium bifidum BB12 after 18 hrs; assay type: functional; outline: as §1
Bifidobacterium breve [23] = assay: Antimicrobial activity against 90 mins hydrogen peroxide-stressed Bifidobacterium breve R0070 after 18 hrs; assay type: functional; outline: as §3
Bifidobacterium breve [24] = assay: Antimicrobial activity against 90 mins hydrogen peroxide-stressed Bifidobacterium breve ATCC 15700 after 18 hrs; assay type: functional; outline: as §3
[25] = test system: Bifidobacterium thermophilum; assay: Antimicrobial activity against 60 min 1 M HCl-stressed Bifidobacterium thermophilum ATCC 25866 after 18 hrs; assay type: functional; outline: as §4
[26] = test system: Bifidobacterium thermophilum; assay: Antimicrobial activity against 90 mins hydrogen peroxide-stressed Bifidobacterium thermophilum ATCC 25866 after 18 hrs; assay type: functional; outline: as §3
[27] = test system: Bifidobacterium thermophilum; assay: Antimicrobial activity against Bifidobacterium thermophilum ATCC 25866; assay type: functional; outline: as §2
Bifidobacterium longum [28] = assay: Antimicrobial activity against 60 min 1 M HCl-stressed Bifidobacterium longum P/N 601377 after 18 hrs; assay type: functional; outline: as §4
[29] = test system: Bifidobacterium thermophilum; assay: Antimicrobial activity against 90 mins oxgall-stressed Bifidobacterium thermophilum ATCC 25866 after 18 hrs; assay type: functional; outline: as §1
[30] = Antimicrobial activity against 90 mins oxgall-stressed Bifidobacterium infantis ATCC 15697 after 18 hrs; assay type: functional, Bifidobacterium longum subsp. infantis; settings: Bifidobacterium longum; outline: as §1
Bifidobacterium longum [31] = assay: Antimicrobial activity against 90 mins hydrogen peroxide-stressed Bifidobacterium longum ATCC 15707 after 18 hrs; assay type: functional; outline: as §3
Bifidobacterium breve [32] = assay: Antimicrobial activity against Bifidobacterium breve ATCC 15700; assay type: functional; outline: as §2
Bifidobacterium longum [33] = assay: Antimicrobial activity against 90 mins oxgall-stressed Bifidobacterium longum ATCC 15707 after 18 hrs; assay type: functional; outline: as §1
Bifidobacterium animalis [34] = assay: Antimicrobial activity against Bifidobacterium animalis ATCC 27536; assay type: functional; outline: as §2
Bifidobacterium longum [35] = assay: Antimicrobial activity against 90 mins oxgall-stressed Bifidobacterium longum P/N 601377 after 18 hrs; assay type: functional; outline: as §1
Bifidobacterium longum [36] = assay: Antimicrobial activity against 90 mins oxgall-stressed Bifidobacterium longum ATCC 15708 after 18 hrs; assay type: functional; outline: as §1
Bifidobacterium longum [37] = assay: Antimicrobial activity against 90 mins oxgall-stressed Bifidobacterium longum R0175 after 18 hrs; assay type: functional; outline: as §1
Bifidobacterium bifidum [38] = assay: Antimicrobial activity against 90 mins oxgall-stressed Bifidobacterium bifidum ATCC 15696 after 18 hrs; assay type: functional; outline: as §1
Bifidobacterium longum [39] = assay: Antimicrobial activity against Bifidobacterium longum R0175; assay type: functional; outline: as §2
[40] = Antimicrobial activity against 60 min 1 M HCl-stressed Bifidobacterium infantis ATCC 15697 after 18 hrs; assay type: functional, Bifidobacterium longum subsp. infantis; settings: Bifidobacterium longum; outline: as §4
[41] = test system: Bifidobacterium pseudolongum; assay: Antimicrobial activity against 60 min 1 M HCl-stressed Bifidobacterium pseudolongum ATCC 25562 after 18 hrs; assay type: functional; outline: as §4
[42] = test system: Bifidobacterium pseudolongum; assay: Antimicrobial activity against 90 mins oxgall-stressed Bifidobacterium pseudolongum ATCC 25562 after 18 hrs; assay type: functional; outline: as §1
Bifidobacterium animalis [43] = assay: Antimicrobial activity against 90 mins oxgall-stressed Bifidobacterium animalis ATCC 27536 after 18 hrs; assay type: functional; outline: as §1
Bifidobacterium longum [44] = assay: Antimicrobial activity against 60 min 1 M HCl-stressed Bifidobacterium longum R0175 after 18 hrs; assay type: functional; outline: as §4
Bifidobacterium longum [45] = assay: Antimicrobial activity against 90 mins hydrogen peroxide-stressed Bifidobacterium longum R0175 after 18 hrs; assay type: functional; outline: as §3
[46] = Antimicrobial activity against Bifidobacterium infantis ATCC 15697; assay type: functional, Bifidobacterium longum subsp. infantis; settings: Bifidobacterium longum; outline: as §2
Bifidobacterium animalis [47] = assay: Antimicrobial activity against 60 min 1 M HCl-stressed Bifidobacterium animalis ATCC 27536 after 18 hrs; assay type: functional; outline: as §4

MIC (Bifidobacterium breve [1]): 500 µg/mL (≈ 1030 µM) | MIC (Bifidobacterium longum [2]): 250 µg/mL (≈ 516 µM) | MIC (Bifidobacterium bifidum [3]): 500 µg/mL (≈ 1030 µM) | MIC (Bifidobacterium breve [4]): 500 µg/mL (≈ 1030 µM) | MIC (Bifidobacterium bifidum [5]): 0.98 µg/mL (≈ 2.02 µM) | MIC (Bifidobacterium bifidum [6]): 500 µg/mL (≈ 1030 µM) | MIC (Bifidobacterium bifidum [7]): > 500 µg/mL | MIC (Bifidobacterium bifidum [8]): > 500 µg/mL | MIC (Bifidobacterium animalis [9]): 500 µg/mL (≈ 1030 µM) | MIC (Bifidobacterium longum [10]): 500 µg/mL (≈ 1030 µM) | MIC (Bifidobacterium longum [11]): 500 µg/mL (≈ 1030 µM) | MIC (Bifidobacterium longum [12]): 250 µg/mL (≈ 516 µM) | MIC [13]: > 500 µg/mL | MIC (Bifidobacterium bifidum [14]): 250 µg/mL (≈ 516 µM) | MIC (Bifidobacterium breve [15]): 500 µg/mL (≈ 1030 µM) | MIC (Bifidobacterium breve [16]): 500 µg/mL (≈ 1030 µM) | MIC (Bifidobacterium breve [17]): 500 µg/mL (≈ 1030 µM) | MIC (Bifidobacterium bifidum [18]): 500 µg/mL (≈ 1030 µM) | MIC (Bifidobacterium longum [19]): 500 µg/mL (≈ 1030 µM) | MIC (Bifidobacterium bifidum [20]): 500 µg/mL (≈ 1030 µM) | MIC (Bifidobacterium longum [21]): 500 µg/mL (≈ 1030 µM) | MIC (Bifidobacterium bifidum [22]): 500 µg/mL (≈ 1030 µM) | MIC (Bifidobacterium breve [23]): 500 µg/mL (≈ 1030 µM) | MIC (Bifidobacterium breve [24]): > 500 µg/mL | MIC [25]: 500 µg/mL (≈ 1030 µM) | MIC [26]: 500 µg/mL (≈ 1030 µM) | MIC [27]: > 500 µg/mL | MIC (Bifidobacterium longum [28]): 250 µg/mL (≈ 516 µM) | MIC [29]: 500 µg/mL (≈ 1030 µM) | MIC [30]: > 500 µg/mL | MIC (Bifidobacterium longum [31]): 500 µg/mL (≈ 1030 µM) | MIC (Bifidobacterium breve [32]): > 500 µg/mL | MIC (Bifidobacterium longum [33]): 250 µg/mL (≈ 516 µM) | MIC (Bifidobacterium animalis [34]): 500 µg/mL (≈ 1030 µM) | MIC (Bifidobacterium longum [35]): 250 µg/mL (≈ 516 µM) | MIC (Bifidobacterium longum [36]): 500 µg/mL (≈ 1030 µM) | MIC (Bifidobacterium longum [37]): 500 µg/mL (≈ 1030 µM) | MIC (Bifidobacterium bifidum [38]): 125 µg/mL (≈ 258 µM) | MIC (Bifidobacterium longum [39]): 500 µg/mL (≈ 1030 µM) | MIC [40]: 500 µg/mL (≈ 1030 µM) | MIC [41]: 250 µg/mL (≈ 516 µM) | MIC [42]: 500 µg/mL (≈ 1030 µM) | MIC (Bifidobacterium animalis [43]): 500 µg/mL (≈ 1030 µM) | MIC (Bifidobacterium longum [44]): 250 µg/mL (≈ 516 µM) | MIC (Bifidobacterium longum [45]): 500 µg/mL (≈ 1030 µM) | MIC [46]: > 500 µg/mL | MIC (Bifidobacterium animalis [47]): 500 µg/mL (≈ 1030 µM)
Compound: NC[C@H]1O[C@H](O[C@H]2[C@H](O)[C@@H](O[C@H]3O[C@H](CO)[C@@H](O)[C@H](N)[C@H]3O)[C@H](N)C[C@@H]2N)[C@H](O)[C@@H](O)[C@@H]1O [KANAMYCIN]
